Our source for the inhibition and IC50 values is ChEMBL document CHEMBL2034909, “Inhibition of thioredoxin reductase by a novel series of bis-1,2-benzisoselenazol-3(2H)-ones: Organoselenium compounds for cancer therapy” (Bioorg Med Chem, 2012).

SMILES strings stand for the structures. Calls of active or inactive are those of the source. The rule behind the calls is not given here.

The inhibition is the change of the read-out against control, counted positive when it falls. The IC50 is the concentration at which inhibition is half-maximal.

Assay [1] can be described thus: Binding affinity to TrxR Sec498 residue at pH 8.5 after 2 hrs by BIAM assay.
The target in assay [2] is T1, Glutathione reductase, mitochondrial (Homo sapiens) (UniProt P00390).
T1 sequence (whole entry): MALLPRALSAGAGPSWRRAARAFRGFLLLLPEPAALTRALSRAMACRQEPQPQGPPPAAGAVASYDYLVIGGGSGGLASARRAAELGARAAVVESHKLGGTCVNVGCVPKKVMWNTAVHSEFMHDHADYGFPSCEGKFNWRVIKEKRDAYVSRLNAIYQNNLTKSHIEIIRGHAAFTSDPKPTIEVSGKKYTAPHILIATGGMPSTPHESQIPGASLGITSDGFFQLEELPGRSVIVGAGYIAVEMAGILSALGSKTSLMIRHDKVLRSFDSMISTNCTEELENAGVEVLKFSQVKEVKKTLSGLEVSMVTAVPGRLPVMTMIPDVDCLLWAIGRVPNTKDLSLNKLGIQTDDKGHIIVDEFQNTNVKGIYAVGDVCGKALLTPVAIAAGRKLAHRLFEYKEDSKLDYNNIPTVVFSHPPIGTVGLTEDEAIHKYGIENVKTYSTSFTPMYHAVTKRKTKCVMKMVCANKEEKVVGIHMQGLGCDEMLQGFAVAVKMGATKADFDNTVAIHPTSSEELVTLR
The experiment in a line: Inhibition of human glutathione reductase at 100 uM after 10 mins by GSSH reduction assay.

Assay [3] is described as follows: Reversible inhibition of TrxR by ultrafiltration assay.
Assay [4] concerns the target T2, Thioredoxin reductase (Homo sapiens, UniProt Q16881+Q9NNW7+Q86VQ6). In words: Inhibition of TrxR in human U87MG cells at 20 uM after 12 hrs by insulin-reducing method. Type of assay: cell-based. The following applies: U-87MG ATCC. In outline: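 U87 MG glioma cells were treated with compound for 12 h (1% DMSO control), washed in PBS, lysed in Triton/deoxycholate/EDTA/SDS/PMSF buffer and spun at 13000g. Lysate protein (40 µg, BCA) was incubated 30 min at 37 °C with HEPES pH 7.6, EDTA, 1 mM NADPH, 1 µM E. coli Trx and 2.5 mg/ml insulin. Quench with guanidine-HCl/DTNB, read A412, subtract the no-Trx blank.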

Assay [5] is described as follows: Growth inhibition of human U87MG cells after 48 hrs by MTT assay. Type of assay: functional, cell-based, U-87MG ATCC. The following applies: U-87 MG. The essentials: (§1)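 Exponentially growing cells were seeded at 4000–5000 per well. LoVo was grown in RPMI 1640 and MIA PaCa-2 and U87 MG in DMEM, each with 10% FBS and penicillin/streptomycin at 37 °C under 5% CO2. Compounds in DMSO (0–50 μM) were added for 48 h, and growth was read by MTT.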
(In general: Tetrazolium assays rely on reduction of a dye to a coloured formazan, in cell work by metabolically active cells.)

The next assay relates to MIA PaCa-2. The experiment in a line: Growth inhibition of human MIAPaCa2 cells after 48 hrs by MTT assay. It is filed as functional, cell-based. As to conditions: MIA PaCa-2, 48 h. The essentials: as §1
Assay [6] can be described thus: Time dependent inhibition of TrxR.
A short description of assay [7]: Binding affinity to TrxR Sec498 residue at pH 6.5 after 2 hrs by BIAM assay.
Assay [8] in a line: Binding affinity to TrxR Cys497 residue at pH 8.5 after 2 hrs by BIAM assay.
For assay [9], the target named is T3, Thioredoxin reductase 1, cytoplasmic (Rattus norvegicus, UniProt O89049).
T3 sequence (O89049 whole entry): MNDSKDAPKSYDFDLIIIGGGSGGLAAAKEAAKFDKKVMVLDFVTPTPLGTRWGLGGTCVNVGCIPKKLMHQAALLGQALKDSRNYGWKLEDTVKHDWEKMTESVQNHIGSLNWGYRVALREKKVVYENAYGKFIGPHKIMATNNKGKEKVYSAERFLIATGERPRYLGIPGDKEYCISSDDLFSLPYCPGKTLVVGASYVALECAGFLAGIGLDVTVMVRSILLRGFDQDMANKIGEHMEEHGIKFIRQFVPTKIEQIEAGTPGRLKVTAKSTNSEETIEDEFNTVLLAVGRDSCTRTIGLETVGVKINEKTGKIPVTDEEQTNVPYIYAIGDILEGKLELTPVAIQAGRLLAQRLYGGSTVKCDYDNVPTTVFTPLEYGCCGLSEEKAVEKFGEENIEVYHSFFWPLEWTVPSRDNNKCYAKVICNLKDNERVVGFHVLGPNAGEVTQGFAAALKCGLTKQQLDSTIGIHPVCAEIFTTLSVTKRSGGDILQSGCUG
The experiment in a line: (§2) Inhibition of TrxR1 in rat liver homogenate preincubated for 5 mins measured by DNTB assay. It is filed as tissue-based. The essentials: (§3)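 Rat liver TrxR (purified, 10 μg) in 100 mM potassium phosphate, 2 mM EDTA, pH 7.4 with NADPH, pre-incubated 5 min with inhibitor (DMSO control) at room temperature. DTNB was then added and A412 increase followed over the first 120 s. IC50 given as mean ± SD of triplicate experiments.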

The target in assay [10] is T4, Thioredoxin reductase 1, cytoplasmic (Rattus norvegicus) (UniProt O89049).
T4 sequence (whole entry): T3 sequence (O89049 whole entry)
The assay is described as §2. It is filed as tissue-based. The essentials:
as §3

Assay [11] is described as follows: Mixed type inhibition of TrxR by Michaelis-Menten plot analysis.
A further assay concerns LoVo. The experiment in a line: Growth inhibition of human LoVo cells after 48 hrs by MTT assay. It is filed as functional, cell-based. The essentials: as §1
Assay [12] addresses T2, Thioredoxin reductase. The experiment in a line: Inhibition of TrxR in human U87MG cells after 12 hrs by insulin-reducing method. Type of assay: cell-based. As to conditions: for IC50: u-87mg atcc. In outline: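 U87 MG cells were treated with graded compound concentrations for 12 h, with 1% DMSO as control. Reactions were quenched with guanidine-HCl/DTNB and read at A412. The Trx-free blank was subtracted.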

Assay [13] concerns the target T2, Thioredoxin reductase. The experiment in a line: Inhibition of human C-terminal truncated TrxR. Type of assay: protein assay.
Another assay is filed under the species Homo sapiens. The experiment in a line: Inhibition of human […] Sec498Cys mutant at 100 uM after 10 mins by GSSH reduction assay.

For the molecule `COc1ccc2[se]n(CCn3[se]c4ccc(OC)cc4c3=O)c(=O)c2c1`, the inhibition entry in assay [1] was “Dose-dependent effect”; in assay [2], under 30%; on Thioredoxin reductase [4], over 90%; in assay [7], “Dose-dependent effect”; in [8] it was “Dose-dependent effect”; in assay [10], “Dose-dependent effect”. The inhibition entry in assay [3], in assay [6] and in assay [11] was “Active” each time. In addition, the half-inhibitory concentration (IC50) was determined as 1.64 µM in [5]; 2.84 µM in the assay with MIA PaCa-2; 0.13 µM in [9]; 5.28 µM with LoVo; 2 µM against Thioredoxin reductase [12].

Regarding `O=c1c2ccccc2[se]n1CCn1[se]c2ccccc2c1=O` [ETHASELEN], the inhibition entry (in assay [2]; at Thioredoxin reductase [13]; in the assay listed under Homo sapiens) was “inactive” throughout. The IC50 in assay [5] came out at 6.41 µM; with MIA PaCa-2, 3.79 µM; in the assay with LoVo it was 7.67 µM; at Thioredoxin reductase [12] it was 5 µM. The inhibition entry (in [10]; on Thioredoxin reductase [12] (U-87MG ATCC)) was “Dose-dependent effect” in each case.
